Values after ≈ are worked out from the molar mass of the structure shown.
Columns and labels:
[1] = test system: Mycobacterium avium; assay: Antimycobacterial activity against Isoniazid, rifampicin, ofloxacin and ethambutol-resistant Mycobacterium avium 330/88 assessed as complete growth inhibition after 14 days; assay type: functional; conditions: 330/88, 336 h
Summary of the method: (§1)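 M. tuberculosis 331/88 (H37Rv) inoculum diluted 10-3, M. avium 330/88 diluted 10-5. MIC is the lowest concentration giving complete growth inhibition. Isoniazid and p-aminosalicylic acid as references. Quadruplicate, repeated twice.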

[2] = test system: Mycobacterium kansasii; assay: Antimycobacterial activity against Mycobacterium kansasii 235/80 assessed as complete growth inhibition after 21 days; assay type: functional; conditions: 235/80, 504 h
Summary of the method: (§2)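 Dilutions of M. kansasii inoculum were 10-4 for strain 235/80 and 10-5 for clinical isolate 6509/96. MIC was the lowest concentration giving complete growth inhibition, run in quadruplicate and repeated twice.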

[3] = test system: Staphylococcus epidermidis; assay: Antimicrobial activity against Staphylococcus epidermidis H 6966/08 after 48 hrs by microdilution method; assay type: functional; conditions: H 6966/08, 48 h
Summary of the method: (§3)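 Broth microdilution in Mueller-Hinton broth, compounds dissolved in DMSO, final concentrations 500 to 0.49 µM. Benzylpenicillin and bacitracin were run as comparators. MIC was taken as 95% (IC95) or greater growth reduction versus control. Each determination was done twice.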

[4] = Selectivity index, ratio of IC50 for human HepG2 cells to MIC for Trichophyton mentagrophytes 445
[5] = test system: Mycobacterium avium; assay: Antimycobacterial activity against Isoniazid, rifampicin, ofloxacin and ethambutol-resistant Mycobacterium avium 330/88 assessed as complete growth inhibition after 21 days; assay type: functional; conditions: 330/88, 504 h; summary of the method: as §1
[6] = test system: Mycobacterium kansasii; assay: Antimycobacterial activity against clinical isolate Mycobacterium kansasii 6509/96 assessed as complete growth inhibition after 7 days; assay type: functional; conditions: 6509/96, 168 h; summary of the method: as §2
[7] = test system: Staphylococcus aureus; assay: Antimicrobial activity against Staphylococcus aureus CCM 4516/08 after 48 hrs by microdilution method; assay type: functional; conditions: CCM 4516/08, 48 h
Summary of the method: (§4)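 Mueller-Hinton broth microdilution; compounds dissolved in DMSO, final concentrations 500 to 0.49 µM. […] Benzylpenicillin and bacitracin as comparators. Each determination done twice.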

[8] = test system: Mycobacterium tuberculosis; assay: Antimycobacterial activity against Mycobacterium tuberculosis H37Rv 331/88 assessed as complete growth inhibition after 21 days; assay type: functional; conditions: H37Rv 331/88, 504 h; summary of the method: as §1
[9] = test system: Mycobacterium tuberculosis; assay: Antimycobacterial activity against Mycobacterium tuberculosis H37Rv 331/88 assessed as complete growth inhibition after 14 days; assay type: functional; conditions: H37Rv 331/88, 336 h; summary of the method: as §1
[10] = test system: Mycobacterium kansasii; assay: Antimycobacterial activity against clinical isolate Mycobacterium kansasii 6509/96 assessed as complete growth inhibition after 21 days; assay type: functional; conditions: 6509/96, 504 h; summary of the method: as §2
[11] = test system: Staphylococcus aureus; assay: Antimicrobial activity against methicillin-resistant Staphylococcus aureus H 5996/08 after 24 hrs by microdilution method; assay type: functional; conditions: H 5996/08, 24 h; summary of the method: as §4
[12] = Selectivity index, ratio of IC50 for human HepG2 cells to MIC for Mycobacterium tuberculosis H37Rv; assay type: toxicity, cell-based; conditions: read-out: Selectivity Index
Summary of the method: (§5)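 Selectivity index = HepG2 IC50 / MIC. HepG2 cells (passage 3–4) grown in Eagle's MEM with 10% FBS, L-glutamine and non-essential amino acids. Compounds added from DMSO, eight concentrations in triplicate, tetrazolium-reduction colorimetric read-out.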

[13] = Inhibition of Mycobacterium tuberculosis H37Rv isocitrate lyase assessed as glyoxylate phenyl hydrazone formation at 10 uM
[14] = test system: Trichophyton mentagrophytes; assay: Antimicrobial activity against Trichophyton mentagrophytes 445 after 120 hrs by microdilution method; assay type: functional; conditions: Trichophyton mentagrophytes, 445, 120 h
Summary of the method: (§6)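 Broth microdilution in RPMI 1640 with glutamine, with fluconazole and amphotericin B as references. For filamentous fungi, MIC is expressed as the IC50, i.e. the concentration giving 50% growth reduction versus control. Each determination was done twice.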

[15] = test system: Staphylococcus epidermidis; assay: Antimicrobial activity against Staphylococcus epidermidis H 6966/08 after 24 hrs by microdilution method; assay type: functional; conditions: H 6966/08, 24 h; summary of the method: as §3
[16] = test system: Mycobacterium kansasii; assay: Antimycobacterial activity against clinical isolate Mycobacterium kansasii 6509/96 assessed as complete growth inhibition after 14 days; assay type: functional; conditions: 6509/96, 336 h; summary of the method: as §2
[17] = Selectivity index, ratio of IC50 for human HepG2 cells to MIC for methicillin-resistant Staphylococcus aureus H 5996/08
Summary of the method: as §5, with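 “read-out. IC50 is the concentration reducing viability to 50% of control; 10% DMSO as 0% viability.” for “read-out.”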

[18] = Selectivity index, ratio of IC50 for human HepG2 cells to MIC for atypical mycobacteria
Summary of the method: as §5, with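 “read-out. IC50 is the concentration reducing viability to 50% of control; 10% DMSO as 0% viability.” for “read-out.”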

[19] = test system: Staphylococcus aureus; assay: Antimicrobial activity against methicillin-resistant Staphylococcus aureus H 5996/08 after 48 hrs by microdilution method; assay type: functional; conditions: H 5996/08, 48 h; summary of the method: as §4
[20] = test system: Staphylococcus aureus; assay: Antimicrobial activity against Staphylococcus aureus CCM 4516/08 after 24 hrs by microdilution method; assay type: functional; conditions: CCM 4516/08, 24 h; summary of the method: as §4
[21] = test system: Trichophyton mentagrophytes; assay: Antimicrobial activity against Trichophyton mentagrophytes 445 after 72 hrs by microdilution method; assay type: functional; conditions: Trichophyton mentagrophytes, 445, 72 h; summary of the method: as §6
[22] = test system: Enterococcus sp.; assay: Antimicrobial activity against Enterococcus sp. J 14365/08 after 24 hrs by microdilution method; assay type: functional; conditions: J 14365/08, 24 h; summary of the method: as §3
[23] = test system: HepG2; assay: Cytotoxicity against human HepG2 cells assessed as reduction in cell viability after 24 hrs by MTS assay; assay type: cell-based; conditions: HepG2, 24 h
Summary of the method: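 HepG2 hepatocellular carcinoma cells (passage 3–4) were grown in Eagle's MEM with 10% FBS, 1% L-glutamine and non-essential amino acids. Compounds were added from DMSO at eight concentrations in triplicate, with 10% DMSO as the 0% viability control. Viability was read by tetrazolium salt reduction (CellTiter 96 AQueous One). IC50 is the concentration reducing viability to 50% of control.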

[24] = test system: Enterococcus sp.; assay: Antimicrobial activity against Enterococcus sp. J 14365/08 after 48 hrs by microdilution method; assay type: functional; conditions: J 14365/08, 48 h; summary of the method: as §3
[25] = test system: Mycobacterium kansasii; assay: Antimycobacterial activity against Mycobacterium kansasii 235/80 assessed as complete growth inhibition after 7 days; assay type: functional; conditions: 235/80, 168 h; summary of the method: as §2
[26] = test system: Mycobacterium kansasii; assay: Antimycobacterial activity against Mycobacterium kansasii 235/80 assessed as complete growth inhibition after 14 days; assay type: functional; conditions: 235/80, 336 h; summary of the method: as §2

| SMILES | MIC [1] | MIC [2] | MIC [3] | Selectivity Index [4] | MIC [5] | MIC [6] | MIC [7] | MIC [8] | MIC [9] | MIC [10] | MIC [11] | MIC [14] | MIC [15] | Selectivity Index [17] | MIC [19] | MIC [20] | MIC [21] | MIC [22] | IC50 [23] | MIC [24] | further results |
| --- | --- | --- | --- | --- | --- | --- | --- | --- | --- | --- | --- | --- | --- | --- | --- | --- | --- | --- | --- | --- | --- |
| CN(C)C(=S)Oc1ccc(Cl)cc1C(=O)Nc1ccc(Cl)cc1 | 16 µM (≈ 5.91 µg/mL) | 16 µM (≈ 5.91 µg/mL) | 31.2 µM (≈ 11.5 µg/mL) | 442.8 | 16 µM (≈ 5.91 µg/mL) | 16 µM (≈ 5.91 µg/mL) | 7.81 µM (≈ 2.88 µg/mL) | 8 µM (≈ 2.95 µg/mL) | 4 µM (≈ 1.48 µg/mL) | 16 µM (≈ 5.91 µg/mL) | 3.9 µM (≈ 1.44 µg/mL) | 1.95 µM (≈ 0.72 µg/mL) | 7.81 µM (≈ 2.88 µg/mL) | 21.4 | 7.81 µM (≈ 2.88 µg/mL) | 3.9 µM (≈ 1.44 µg/mL) | 1.95 µM (≈ 0.72 µg/mL) | 125 µM (≈ 46.2 µg/mL) | 83.5 µM | > 125 µM | selectivity ratio [12]: 10.4; inhibition [13]: 6%; MIC [16]: 16 µM (≈ 5.91 µg/mL); Selectivity Index [18]: 5.2; MIC [25]: 8 µM (≈ 2.95 µg/mL); MIC [26]: 16 µM (≈ 5.91 µg/mL) |
| CN(C)C(=S)Oc1ccc(Cl)cc1C(=O)Nc1ccc(F)cc1 | 32 µM (≈ 11.3 µg/mL) | 32 µM (≈ 11.3 µg/mL) | 31.2 µM (≈ 11 µg/mL) | 15 | 32 µM (≈ 11.3 µg/mL) | 16 µM (≈ 5.65 µg/mL) | 31.2 µM (≈ 11 µg/mL) | 16 µM (≈ 5.65 µg/mL) | 8 µM (≈ 2.82 µg/mL) | 32 µM (≈ 11.3 µg/mL) | 31.2 µM (≈ 11 µg/mL) | 7.81 µM (≈ 2.76 µg/mL) | 31.2 µM (≈ 11 µg/mL) | 3.7 | 31.2 µM (≈ 11 µg/mL) | 15.6 µM (≈ 5.51 µg/mL) | 7.81 µM (≈ 2.76 µg/mL) | > 500 µM | 117 µM | > 500 µM | selectivity ratio [12]: 7.3; inhibition [13]: 7%; MIC [16]: 32 µM (≈ 11.3 µg/mL); Selectivity Index [18]: 3.7; MIC [25]: 16 µM (≈ 5.65 µg/mL); MIC [26]: 32 µM (≈ 11.3 µg/mL) |
| CN(C)C(=O)Oc1ccc(Cl)cc1C(=O)Nc1ccc(Cl)cc1 | 62.5 µM (≈ 22.1 µg/mL) | 62.5 µM (≈ 22.1 µg/mL) | 125 µM (≈ 44.2 µg/mL) | 6 | 62.5 µM (≈ 22.1 µg/mL) | 62.5 µM (≈ 22.1 µg/mL) | 125 µM (≈ 44.2 µg/mL) | 16 µM (≈ 5.65 µg/mL) | 16 µM (≈ 5.65 µg/mL) | 125 µM (≈ 44.2 µg/mL) | 62.5 µM (≈ 22.1 µg/mL) | 31.2 µM (≈ 11 µg/mL) | 125 µM (≈ 44.2 µg/mL) | 1.5 | 125 µM (≈ 44.2 µg/mL) | 62.5 µM (≈ 22.1 µg/mL) | 31.2 µM (≈ 11 µg/mL) | 125 µM (≈ 44.2 µg/mL) | 189 µM | > 125 µM | selectivity ratio [12]: 11.8; inhibition [13]: 6%; MIC [16]: 125 µM (≈ 44.2 µg/mL); Selectivity Index [18]: 1.5; MIC [25]: 62.5 µM (≈ 22.1 µg/mL); MIC [26]: 62.5 µM (≈ 22.1 µg/mL) |
| OC(Cn1cncn1)(Cn1cncn1)c1ccc(F)cc1F [FLUCONAZOLE] |  |  |  | >2.4 |  |  |  |  |  |  |  | 125 µM (≈ 38.3 µg/mL) |  |  |  |  | 7.81 µM (≈ 2.39 µg/mL) |  | > 300 µM |  |  |
| CC1(C)S[C@@H]2[C@H](NC(=O)Cc3ccccc3)C(=O)N2[C@H]1C(=O)O [PENICILLIN G] |  |  | 250 µM (≈ 83.6 µg/mL) |  |  |  | 0.98 µM (≈ 0.328 µg/mL) |  |  |  | 62.5 µM (≈ 20.9 µg/mL) |  | 250 µM (≈ 83.6 µg/mL) | >10.2 | 125 µM (≈ 41.8 µg/mL) | 0.98 µM (≈ 0.328 µg/mL) |  | 7.81 µM (≈ 2.61 µg/mL) | > 10000 µM | 15.6 µM (≈ 5.22 µg/mL) |  |
